Experimental data: ChEMBL document CHEMBL3822431, “Hydroxychalcone inhibitors of Streptococcus mutans glucosyl transferases and biofilms as potential anticaries agents” (Bioorg Med Chem Lett, 2016)
Calls of active or inactive are those of the source. The calls are words filed in the database; no cut-off is given here.

What was measured:
Streptococcus mutans [1] = assay: Inhibition of biofilm formation of Streptococcus mutans UA159 at 200 uM after 16 hrs by crystal violet staining; assay type: functional; conditions: for inhibition at 200 µM: UA159, 16 h
How it was run: (§1)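 S. mutans UA159 co-incubated with compound at various concentrations; biofilm quantified by crystal violet protocol, read at OD562.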

Streptococcus mutans [2] = assay: Growth inhibition of Streptococcus mutans UA159 at 200 uM after 24 hrs; assay type: organism-based; conditions: for growth inhibition (GI): streptococcus mutans, […], 24 h, 200 µM; for inhibition at 200 µM: Streptococcus mutans, UA159, 24 h, read-out: GI
How it was run: (§2)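 S. mutans UA159, S. sanguinis or S. gordonii co-incubated with compound at various concentrations; growth read as OD470; inhibition expressed relative to DMSO.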

Streptococcus mutans [3] = assay: Inhibition of biofilm formation of Streptococcus mutans UA159 after 16 hrs by crystal violet staining based serial dilution method; assay type: functional, organism-based; how it was run: as §1
Streptococcus mutans [4] = assay: Inhibition of biofilm formation of Streptococcus mutans UA159 at 25 to 100 uM by Syto9 staining based assay; assay type: functional, organism-based
How it was run: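 S. mutans UA159 wild type co-incubated with compound at various concentrations; resulting biofilms stained with Syto9 and examined by microscopy.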

Streptococcus mutans [5] = assay: Selectivity index, ratio of growth inhibition IC50 for Streptococcus mutans UA159 to biofilm inhibition IC50 for Streptococcus mutans UA159
Streptococcus mutans [6] = assay: Growth inhibition of Streptococcus mutans UA159 after 16 hrs; assay type: organism-based
How it was run: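 S. mutans UA159 co-incubated with compound at various concentrations; growth measured at OD470.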

Streptococcus gordonii = assay: Growth inhibition of Streptococcus gordonii at 200 uM after 24 hrs; assay type: organism-based; conditions: read-out: GI; how it was run: as §2
Streptococcus sanguinis = assay: Growth inhibition of Streptococcus sanguinis SK36 at 200 uM after 24 hrs; conditions: SK36, 24 h, read-out: GI; how it was run: as §2
[7] = molecular target: T1, Glucosyltransferase-SI (Streptococcus mutans serotype c (strain ATCC 700610 / UA159)) (UniProt P13470); assay: Inhibition of Wild-type Streptococcus mutans UA159 glucosyltransferase C at 50 uM by zymography
T1 sequence (whole entry): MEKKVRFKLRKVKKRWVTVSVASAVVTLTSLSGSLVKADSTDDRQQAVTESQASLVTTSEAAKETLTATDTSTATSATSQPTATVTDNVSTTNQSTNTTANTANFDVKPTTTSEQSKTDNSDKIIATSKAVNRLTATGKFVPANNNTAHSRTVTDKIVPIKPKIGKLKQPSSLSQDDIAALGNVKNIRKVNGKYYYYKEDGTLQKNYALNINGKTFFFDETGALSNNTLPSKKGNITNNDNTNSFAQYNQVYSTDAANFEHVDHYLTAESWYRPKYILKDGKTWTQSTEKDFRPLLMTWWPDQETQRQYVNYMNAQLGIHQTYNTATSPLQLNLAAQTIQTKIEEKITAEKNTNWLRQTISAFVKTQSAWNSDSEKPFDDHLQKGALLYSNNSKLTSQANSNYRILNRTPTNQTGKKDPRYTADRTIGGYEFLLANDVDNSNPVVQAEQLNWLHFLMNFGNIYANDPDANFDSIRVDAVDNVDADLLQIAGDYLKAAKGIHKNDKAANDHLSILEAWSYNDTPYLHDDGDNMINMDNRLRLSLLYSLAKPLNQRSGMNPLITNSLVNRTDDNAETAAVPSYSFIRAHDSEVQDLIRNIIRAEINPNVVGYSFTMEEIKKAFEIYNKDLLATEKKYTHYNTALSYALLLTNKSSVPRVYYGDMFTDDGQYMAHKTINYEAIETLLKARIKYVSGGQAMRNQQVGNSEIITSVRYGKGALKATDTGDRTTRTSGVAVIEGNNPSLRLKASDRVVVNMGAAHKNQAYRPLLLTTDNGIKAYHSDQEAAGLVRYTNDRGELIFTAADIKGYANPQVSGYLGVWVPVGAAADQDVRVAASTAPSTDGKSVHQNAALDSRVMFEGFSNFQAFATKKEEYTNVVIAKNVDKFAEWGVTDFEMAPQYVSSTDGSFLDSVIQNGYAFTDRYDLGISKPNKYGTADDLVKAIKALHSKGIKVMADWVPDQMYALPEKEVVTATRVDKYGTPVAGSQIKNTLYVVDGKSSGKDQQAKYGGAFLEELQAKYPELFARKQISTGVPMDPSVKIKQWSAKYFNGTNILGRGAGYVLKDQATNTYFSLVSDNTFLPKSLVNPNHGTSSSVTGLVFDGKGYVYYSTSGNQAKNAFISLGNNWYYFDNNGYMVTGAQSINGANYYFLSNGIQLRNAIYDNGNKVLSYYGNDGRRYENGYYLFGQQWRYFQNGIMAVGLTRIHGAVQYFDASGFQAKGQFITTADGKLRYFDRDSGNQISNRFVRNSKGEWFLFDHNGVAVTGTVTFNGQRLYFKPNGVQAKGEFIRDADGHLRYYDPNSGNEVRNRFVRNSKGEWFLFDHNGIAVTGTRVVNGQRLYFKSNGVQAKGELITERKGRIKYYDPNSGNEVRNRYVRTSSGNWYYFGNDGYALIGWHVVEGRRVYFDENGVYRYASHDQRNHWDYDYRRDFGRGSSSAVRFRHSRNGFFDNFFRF
How it was run: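 Compound (50 µM) added to overnight S. mutans UA159 wild-type cultures; Gtfs concentrated from supernatants, run on duplicate SDS-PAGE; second gel used for zymogram, glucan band intensity taken as Gtf activity.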

[8] = molecular target: T1, Glucosyltransferase-SI (Streptococcus mutans serotype c (strain ATCC 700610 / UA159)); assay: Inhibition of Wild-type Streptococcus mutans UA159 glucosyltransferase C at 50 uM by coomassie blue staining based SDS-PAGE method
How it was run: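 Compound (50 µM) added to overnight S. mutans UA159 wild-type cultures; Gtfs collected and concentrated from supernatants, run on SDS-PAGE in duplicate; one gel Coomassie blue stained for protein levels.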

[9] = Streptococcus mutans, UA159, 16 h
[10] = Streptococcus mutans, UA159, 16 h, read-out: IC50

Structure (SMILES): O=C(/C=C/c1ccccc1)c1ccc(O)cc1O [2',4'-DIHYDROXYCHALCONE]
- inhibition (Streptococcus mutans [1]): inactive
- growth inhibition (GI) (Streptococcus mutans [2]): Not Active

Structure (SMILES): O=C(/C=C/c1ccccc1O)c1ccc(O)cc1O
- inhibition (Streptococcus mutans [1]): inactive
- growth inhibition (GI) (Streptococcus mutans [2]): Not Active

Structure (SMILES): COc1ccc(/C=C/C(=O)c2cc(N(C)C)c(O)c(N(C)C)c2)cc1
- inhibition (Streptococcus mutans [1]): inactive
- growth inhibition (GI) (Streptococcus mutans [2]): Not Active

Structure (SMILES): O=C(/C=C/c1ccc(O)cc1O)c1cccc(O)c1 (stereo in doubt; 9) [listing 1 of 2 here]
- inhibition (Streptococcus mutans [3]): Dose-dependent effect
- inhibition (Streptococcus mutans [4]): Active

Structure (SMILES): COc1ccc(/C=C/C(=O)c2cc(O)ccc2O)cc1
- inhibition at 200 µM (Streptococcus mutans [1]): 87%
- inhibition at 200 µM (Streptococcus mutans [2]): 76%

Structure (SMILES): O=C(/C=C/c1ccc(O)cc1O)c1cccc(O)c1 (stereo in doubt; 9a)
- IC50 (Streptococcus mutans [3]): 68 µM
- Ratio IC50 (Streptococcus mutans [5]): 9.4

Structure (SMILES): COc1cc(/C=C/C(=O)c2ccccc2O)ccc1O
- inhibition at 200 µM (Streptococcus mutans [1]): 86%
- inhibition at 200 µM (Streptococcus mutans [2]): 85%
- IC50 (Streptococcus mutans [3]; [9]): 61 µM
- IC50 (Streptococcus mutans [6]; [10]): 44 µM

Structure (SMILES): O=C(/C=C/c1ccc(O)cc1)c1ccccc1O
- inhibition at 200 µM (Streptococcus mutans [1]): 27%
- inhibition at 200 µM (Streptococcus mutans [2]): 48%

Structure (SMILES): O=C(/C=C/c1cc(O)c(O)cc1O)c1ccccc1O (stereo in doubt; 18c)
- IC50 (Streptococcus mutans [3]): 224 µM
- IC50 (Streptococcus mutans [6]; [10]): 323 µM
- Ratio IC50 (Streptococcus mutans [5]): 1.5

Structure (SMILES): O=C(/C=C/c1cc(Cl)cc(Cl)c1O)c1cccc(O)c1
- inhibition at 200 µM (Streptococcus mutans [1]): 81%
- inhibition at 200 µM (Streptococcus mutans [2]): 82%

Structure (SMILES): O=C(/C=C/c1ccccc1O)c1cccc(O)c1
- growth inhibition (GI) (Streptococcus mutans [2]): Not Active

Structure (SMILES): COc1ccc(/C=C/C(=O)c2ccc(OC)c(OC)c2)cc1O
- inhibition at 200 µM (Streptococcus mutans [1]): 27%
- inhibition at 200 µM (Streptococcus mutans [2]): 30%

Structure (SMILES): COc1ccc(/C=C/C(=O)c2ccc3c(c2)OCO3)cc1O
- inhibition (Streptococcus mutans [1]): inactive
- growth inhibition (GI) (Streptococcus mutans [2]): Not Active

Structure (SMILES): O=C(/C=C/c1cccc(O)c1)c1ccccc1O
- inhibition at 200 µM (Streptococcus mutans [1]): 84%
- inhibition at 200 µM (Streptococcus mutans [2]): 86%
- IC50 (Streptococcus mutans [3]; [9]): 64 µM
- IC50 (Streptococcus mutans [6]; [10]): 32 µM

Structure (SMILES): O=C(/C=C/c1ccc(O)cc1O)c1cccc(O)c1 (stereo in doubt; 9) [listing 2 of 2 here]
- inhibition at 200 µM (Streptococcus gordonii): 10%
- inhibition at 200 µM (Streptococcus mutans [1]): 93%
- inhibition at 200 µM (Streptococcus mutans [2]): 10%
- IC50 (Streptococcus mutans [3]): 32 µM
- IC50 (Streptococcus mutans [6]): Not Active
- inhibition at 200 µM (Streptococcus sanguinis): 10%

Structure (SMILES): O=C(/C=C/c1cc(O)c(O)cc1O)c1ccccc1O (stereo in doubt; 18d) [listing 1 of 2 here]
- IC50 (Streptococcus mutans [3]): 76 µM
- IC50 (Streptococcus mutans [6]; read-out: IC50): 376 µM
- Ratio IC50 (Streptococcus mutans [5]): 4.9

Structure (SMILES): O=C(/C=C/c1cc(O)c(O)cc1O)c1ccccc1O (stereo in doubt; 18d) [listing 2 of 2 here]
- inhibition [7]: Active
- inhibition [8]: Active

Structure (SMILES): COc1cc(C(=O)/C=C/c2ccccc2O)ccc1O
- inhibition at 200 µM (Streptococcus mutans [1]): 85%
- inhibition at 200 µM (Streptococcus mutans [2]): 71%
- IC50 (Streptococcus mutans [3]; [9]): 34 µM
- IC50 (Streptococcus mutans [6]; [10]): 40 µM

Structure (SMILES): COc1cc(/C=C/C(=O)c2ccc(O)cc2)cc(OC)c1OC
- growth inhibition (GI) (Streptococcus mutans [2]): Not Active
